# High-throughput results from PubChem BioAssay.
# Only some compounds are listed: those with a hit (about 3.5% of all), similar ones and a draw of the others.
# RGS4 inh – inhibitors of human RGS4; HEK293 M3R/RGS4 inducible, Fluo-4 calcium flux; stronger effect = higher value; triggered by carbachol at its EC20; P49798; B-score at 10 µM; AID 463165; hit rate 0.45% among 310,000;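 active means B-score, a plate-corrected calcium signal, over three deviations above library mean, with baseline fluorescence within five deviations of library mean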;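 further: RGS4 expression induced by doxycycline in cells with stable M3 receptor; B-score is computed from the integrated fluorescence ratio over baseline after carbachol; higher B-score means a larger calcium signal and so more RGS4 inhibition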
# Target sequence (P49798 whole entry, looked up): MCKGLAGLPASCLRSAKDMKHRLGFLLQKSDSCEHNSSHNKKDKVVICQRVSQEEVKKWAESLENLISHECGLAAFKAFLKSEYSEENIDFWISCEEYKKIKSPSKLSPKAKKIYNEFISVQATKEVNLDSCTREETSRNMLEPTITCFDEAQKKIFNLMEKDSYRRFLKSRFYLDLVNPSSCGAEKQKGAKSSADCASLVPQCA
# MrgX1 antag – human MrgX1 receptor antagonism, primary screen | Q96LB2 | MRGX1-HEK293 calcium flux, Fluo-4, BAM8-22 antagonism; stronger effect = lower value | B-score at 10 µM | hit rate 1.3% among 310,000;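 active means calcium-response B-score plate-corrected more than 3 library SD below zero, starting fluorescence within 5 deviations, no agonist response on first addition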;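 further: peak minus trough fluorescence over baseline after final BAM8-22 challenge near maximal dose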
# Target sequence (Q96LB2 whole entry, looked up): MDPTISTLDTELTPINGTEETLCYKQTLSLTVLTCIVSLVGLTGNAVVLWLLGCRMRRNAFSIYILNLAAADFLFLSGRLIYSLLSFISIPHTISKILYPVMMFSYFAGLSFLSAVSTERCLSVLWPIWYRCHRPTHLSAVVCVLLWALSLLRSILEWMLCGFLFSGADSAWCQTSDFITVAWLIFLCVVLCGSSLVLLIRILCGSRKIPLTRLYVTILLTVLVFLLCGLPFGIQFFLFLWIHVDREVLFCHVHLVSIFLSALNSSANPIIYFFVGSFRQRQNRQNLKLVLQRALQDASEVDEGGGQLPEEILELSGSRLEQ
# RGS4 act – RGS4 potentiation or activation | B-score at 10 µM | HEK293 M3R/inducible RGS4, carbachol calcium flux Fluo4; stronger effect = lower value | AID 463111 | hit rate 0.92% among 310,000;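 active means B-score of the integrated calcium signal more than 4 SD below the library mean, with starting fluorescence not abnormally high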;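 further: negative B-score means reduced calcium response which marks RGS4 activation or potentiation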
#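 System – HEK293 FlpIn-TREx cells, stable M3R, doxycycline-inducible RGS4 · Reagent – ECmax carbachol challenge · Times – compound preincubation 20 min at room temperature before agonist · Technique – Fluo4 fluorescence kinetic imaging of calcium · Measure – B score of integrated Fluo4 ratio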
# MrgX1 PAM – allosterically activates human MrgX1 receptor signaling; MrgX1-HEK293, Fluo-4 calcium flux, FDSS; stronger effect = higher value; Q96LB2; B-score at 10 µM; hit rate 0.63% among 310,000;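 active means plate-corrected calcium response at least 3 library SD above typical, normal starting fluorescence, not activating the receptor alone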;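 further: compound read alongside a low EC10 to EC30 dose of BAM8-22 agonist; peak minus trough fluorescence over baseline measured at the second addition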
# MrgX1 ag – activates human MrgX1 receptor signaling; MrgX1-HEK293 cells, Fluo-4 calcium fluorescence, agonist mode; stronger effect = higher value; B-score at 10 µM; hit rate 0.44% among 310,000;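 active means calcium response B-score plate-corrected fluorescence ratio at least 3 library SD, with starting fluorescence B-score inside 5 SD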
#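 Material: MrgX1-expressing HEK293 cells; input: 15,000 cells per well; doses: test compound given as first of three sequential additions; schedule: overnight plating before 1 h dye loading; technique: Fluo-4 NW calcium-flux fluorescence, kinetic read; evaluation: baseline-normalised fluorescence change ratio, B-scored; control set: plate-wise positive and negative controls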
# MrgX1 allo conf – human MrgX1 positive allosteric modulation, re-confirmation; hit rate 13% among 1,200; shares compounds with MrgX1 PAM; activation (ratio percentage), % at 10 µM; MrgX1-HEK293, Fluo-4 calcium fluorescence, FDSS;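 active means ratio at least 3 SD above the weak peptide control, stable starting fluorescence, no direct agonism earlier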;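 further: compound followed by low BAM8-22 agonist challenge near EC20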
# MrgX1 ant reconf – confirmation of human MrgX1 receptor antagonists; remaining BAM8-22 calcium response % of control (stronger effect = lower value), % at 10 µM; hit rate 19% among 2,300; shares compounds with MrgX1 antag; MrgX1-HEK293, BAM8-22 calcium flux, Fluo-4; stronger effect = lower value;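 active means remaining agonist calcium response no higher than 100% minus 3 SD of agonist-only control wells, with starting fluorescence near control levels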;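 further: agonist BAM8-22 given at a near maximal EC90 to ECmax level; peak minus minimum fluorescence divided by baseline after agonist addition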
# HEK293 Ca flux – MrgX1 antagonist counter-screen hit in parental HEK293 cells | shares compounds with MrgX1 antag | fluorescence ratio F(max-min)/F0 at 10 µM | AID 624111 | hit rate 2% among 4,000 | Fluo-4 calcium fluorescence, FDSS;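 active means duplicate-averaged calcium fluorescence ratio at least three times the standard deviation of buffer wells, a nonspecific response in parental cells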
# HEK293 Ca counter – MrgX1 allosteric activator counter-screen hit in parental HEK293 cells. shares compounds with MrgX1 antag. hit rate 0.4% among 4,000. AID 624114. fluorescence ratio F(max-min)/F0 at 10 µM. parental HEK293 calcium flux, Fluo-4 fluorescence ratio; stronger effect = higher value;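 active means calcium fluorescence ratio, averaged over duplicates, at least 3 SD of the buffer-well ratio, meaning a nonspecific response in receptor-free cells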;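 further: untransfected parental HEK293 lacking MrgX1 used as counterscreen for MrgX1 allosteric activators; fluorescence change taken during the second addition on a kinetic imager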
# HEK293 Ca cntr2 – counter-screen for MrgX1 activators: effect in parental HEK293 cells; Fluo-4 calcium fluorescence (FDSS); stronger effect = higher value; shares compounds with MrgX1 antag; hit rate 8.7% among 4,000; fluorescence ratio F(max-min)/F0 at 10 µM; AID 624115;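 active means calcium fluorescence ratio at least three times the spread of buffer wells, meaning a non-specific response in parental cells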
# The depositor's hits bear a star; i = inactive; . = no result given.
SMILES,RGS4 inh,MrgX1 antag,RGS4 act,MrgX1 PAM,MrgX1 ag,MrgX1 allo conf,HEK293 Ca flux,HEK293 Ca counter,HEK293 Ca cntr2,others
COc1ccc(-c2cc(C(F)(F)F)nc(SCC(=O)Nc3ccc4c(c3)OCO4)n2)cc1,i,i,i,9.17*,i,i,i,i,i,
COc1ccc(-c2csc(NC(=O)C3CSC4(C)CCC(=O)N34)n2)cc1OC (stereo not given),i,i,i,10.8*,i,9.1%*,i,i,i,
CCN1CCN(CCNC(=O)c2ccc3c(c2)N(Cc2ccc(F)cc2)C(=O)/C(=C/c2ccccc2)S3)CC1,i,-16*,i,20.9*,i,i,i,i,i,MrgX1 ant reconf=65.7%*
Cn1c(-c2sccc2OCc2ccc(Cl)cc2Cl)n[nH]c1=S,i,i,i,9.87*,i,i,i,i,i,
CN(CC(=O)Nc1ccc(F)c(F)c1F)C(=O)C1CCN(C(=O)Nc2ccccc2)CC1,i,i,i,i,i,.,.,.,.,
CCN(CC(=O)Nc1c(F)cccc1F)C(=O)CN1C(=O)NC2(CCCC2)C1=O,i,i,i,i,i,.,.,.,.,
Cc1ccc(C)c(SCC(=O)OCC(=O)NCCNC(=O)COC(=O)CSc2cc(C)ccc2C)c1,i,i,i,i,i,.,.,.,.,
C=CCN(CC=C)S(=O)(=O)c1ccc2nc(NC(=O)C(C)C)sc2c1,.,i,.,21*,i,i,i,i,i,
O=C1NC(=S)N/C1=C/c1ccc2c(c1)OCO2,i,i,i,i,i,.,.,.,.,
Cc1nc2ccccc2n1CCOc1ccccc1,i,i,i,i,i,.,.,.,.,
CN(C)C(=O)COc1ncnc2scc(-c3ccc(F)cc3)c12,i,i,i,8.22*,i,35.4%*,i,i,i,
COc1ccc(CC(=O)NC(=S)Nc2cccc(CO)c2)cc1,i,i,i,7.24*,i,i,i,i,i,
Cc1ccc(N=Cc2sc(O)c3ccccc23)cc1,i,-6.89*,i,6.99*,i,i,i,i,i,MrgX1 ant reconf=75.3%*
COc1ccc(CN(CC2CCCO2)C(=O)c2cc3sccc3n2C)c(OC)c1 (stereo not given),i,i,i,6.45*,i,i,i,i,i,
O=C(NCCCN1CCOCC1)C(=O)N/N=C/c1ccccc1O,i,i,i,i,i,.,.,.,.,
COc1ccc(-n2c(SCC(=O)N3CCOCC3)nc3ccccc3c2=O)cc1,i,i,i,i,i,.,.,.,.,
CCCCOCCCN1CC(=O)N2C(C)c3[nH]c4ccccc4c3C[C@H]2C1=O (stereo not given in full),i,i,i,7.47*,i,i,i,i,i,
CCCn1c(SCC(=O)Nc2cccc(C)n2)nnc1C(C)C,i,i,i,8.24*,i,i,i,i,i,
CC(=O)c1sc(NC(=O)c2ccccc2)nc1-c1ccccc1,i,i,i,i,i,.,.,.,.,
Cc1nc2scc(C)n2c(=O)c1S(=O)(=O)Nc1ccc(N2CCN(S(C)(=O)=O)CC2)cc1,i,i,i,i,i,.,.,.,.,
Cc1noc(C)c1CSCc1ccc(Cl)cc1,i,i,i,i,i,.,.,.,.,
